This is an account of results in ChEMBL document CHEMBL3612059, “Synthesis of 1,2-benzisoxazole tethered 1,2,3-triazoles that exhibit anticancer activity in acute myeloid leukemia cell lines by inhibiting histone deacetylases, and inducing p21 and tubulin acetylation” (Bioorg Med Chem, 2015).

For data set [1], the system named is MOLM-14. In words: Induction of apoptosis in human MOLM14 cells assessed as necrotic cells at 2.5 uM after 72 hrs by Annexin V-FITC/propidium iodide staining-based flow cytometric analysis (reference value: 1%). It counts as functional. A digest of the protocol: (§1)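 100,000 cells per well treated with 2.5, 5.0 or 10 μM for 72 h. Washed in ice-cold Ca/Mg-free PBS, resuspended in 100 μl binding buffer, stained with 5 μl PI plus 3 μl annexin V-FITC for 15 min in the dark, then read immediately by flow cytometry. Quadrants scored as live, early apoptotic, late apoptotic and necrotic.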
(A flow cytometer gives signals particle by particle.)

For data set [2], the system named is MV4-11. In words: Induction of apoptosis in human MV4-11 cells assessed as necrotic cells at 2.5 uM after 72 hrs by Annexin V-FITC/propidium iodide staining-based flow cytometric analysis relative to control. It is filed as functional. An outline of the steps: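 MV4-11 cells (RPMI, 10 % FBS, 37 °C, 5 % CO2), 100,000 per well, exposed to PTB at 2.5, 5.0 or 10 μM for 72 h. Washed in ice-cold Ca/Mg-free PBS, stained with annexin V-FITC and PI in 1X binding buffer for 15 min in the dark, then read at once by flow cytometry. Necrotic cells are the annexin-negative/PI-positive quadrant.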

Data set [3] concerns MV4-11. In words: Induction of apoptosis in human MV4-11 cells assessed as early apoptotic cells at 5 uM after 72 hrs by Annexin V-FITC/propidium iodide staining-based flow cytometric analysis (reference value: 7%). It is filed as functional. A digest of the protocol: as §1
For data set [4], the system named is MOLM-14. In words: Induction of apoptosis in human MOLM14 cells after 72 hrs by Annexin V-FITC/propidium iodide staining-based flow cytometric analysis. It counts as functional, cell-based. An outline of the steps: as §1
The target of data set [5] is T1, Protein deacetylase HDAC6 (Homo sapiens) (UniProt Q9UBN7).
T1 sequence (whole entry): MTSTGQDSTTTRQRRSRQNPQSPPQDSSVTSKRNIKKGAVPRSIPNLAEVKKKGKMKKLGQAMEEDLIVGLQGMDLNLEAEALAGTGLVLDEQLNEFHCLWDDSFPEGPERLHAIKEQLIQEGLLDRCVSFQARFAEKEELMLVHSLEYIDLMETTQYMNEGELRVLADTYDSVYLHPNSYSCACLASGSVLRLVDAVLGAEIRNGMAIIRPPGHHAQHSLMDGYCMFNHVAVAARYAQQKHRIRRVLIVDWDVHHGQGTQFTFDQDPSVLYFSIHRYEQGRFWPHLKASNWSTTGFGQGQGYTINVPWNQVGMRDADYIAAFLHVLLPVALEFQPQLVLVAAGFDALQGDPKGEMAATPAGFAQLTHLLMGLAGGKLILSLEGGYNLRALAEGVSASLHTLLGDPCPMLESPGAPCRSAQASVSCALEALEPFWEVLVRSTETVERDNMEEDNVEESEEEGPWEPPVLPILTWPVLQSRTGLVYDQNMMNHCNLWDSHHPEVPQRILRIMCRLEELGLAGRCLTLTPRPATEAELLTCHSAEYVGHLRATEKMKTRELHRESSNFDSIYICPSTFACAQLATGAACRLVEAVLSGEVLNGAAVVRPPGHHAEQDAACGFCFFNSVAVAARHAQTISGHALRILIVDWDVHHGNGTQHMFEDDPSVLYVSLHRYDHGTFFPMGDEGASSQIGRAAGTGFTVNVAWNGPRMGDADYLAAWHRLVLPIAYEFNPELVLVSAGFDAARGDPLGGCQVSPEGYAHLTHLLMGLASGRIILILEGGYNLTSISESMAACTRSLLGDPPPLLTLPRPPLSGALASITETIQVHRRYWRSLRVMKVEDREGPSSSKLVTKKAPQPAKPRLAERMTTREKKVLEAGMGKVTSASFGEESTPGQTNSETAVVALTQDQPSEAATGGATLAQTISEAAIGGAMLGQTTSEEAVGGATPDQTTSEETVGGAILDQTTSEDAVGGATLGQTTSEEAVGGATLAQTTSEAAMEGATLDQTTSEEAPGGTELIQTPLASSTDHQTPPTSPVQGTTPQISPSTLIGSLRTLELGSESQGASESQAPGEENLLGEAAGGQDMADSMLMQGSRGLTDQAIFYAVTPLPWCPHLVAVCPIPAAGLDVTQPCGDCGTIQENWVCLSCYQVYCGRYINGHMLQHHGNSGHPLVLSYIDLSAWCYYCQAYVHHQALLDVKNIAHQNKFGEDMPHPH
In words: Inhibition of HDAC6 in human MOLM14 cells assessed as increase in acetylation of tubulin at lysine 40 by Western blot analysis. It counts as cell-based. To be noted: MOLM-14. (A western blot detects proteins with antibodies after separation by electrophoresis.)

Data set [6] concerns MV4-11. In words: Effect on total histone H3 protein expression in human MV4-11 cells by Western blot analysis. It counts as ADME, cell-based. A digest of the protocol:
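Histones acid-extracted from MV4-11 cells: Triton/EDTA buffer lysis, NaCl wash, then 0.24 M H₂SO₄ final on ice for 2 h and acetone precipitation. Protein measured by Bradford. 0.5 µg loaded on 4-20 % gradient gels and transferred to PVDF. Anti-histone H3 probed as loading control alongside anti-acetyl-H3 (1:1000 in 5 % milk, overnight, 4 °C); HRP secondary 1 h, ECL detection.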

The subject of data set [7] is MOLM-14. In words: Cytotoxicity against human MOLM14 cells assessed as cell viability after 24 to 96 hrs by MTT assay. It counts as functional, cell-based. An outline of the steps: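 AML cells kept in RPMI with 10 % FBS and 1 % penicillin-streptomycin at 37 °C, 5 % CO₂, mycoplasma-screened. Seeded at 8,000 cells/well across a range of concentrations and read at several times up to 96 h. MTT added to 0.5 mg/ml final for 3 h at 37 °C, formazan dissolved in SDS-HCl, absorbance read at 570 nm. IC50 taken from the dose-response curves.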
For orientation: Tetrazolium assays rely on reduction of a dye to a coloured formazan, in cell work by metabolically active cells.

In data set [8] the test system is MOLM-14. In words: Cell cycle arrest in human MOLM14 cells assessed as accumulation at sub-G1 phase after 72 hrs by propidium iodide staining-based flow cytometric analysis. It is filed as functional. An outline of the steps: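 Cells in RPMI with 10 % FBS at 37 °C, 5 % CO₂; treated up to 72 h, washed in cold PBS, fixed in -20 °C-precooled 70 % ethanol at 4 °C. Stained with 50 µg/ml PI, 1 % Triton X-100 and 20 µg/ml RNase A in PBS, 30 min, 37 °C, dark. Cell-cycle phases read by flow cytometry; three independent experiments, mean ± SD.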

The test system of data set [9] is MOLM-13 (Homo sapiens). In words: Cytotoxicity against human MOLM13 cells assessed as cell viability at 0.25 to 5 uM by MTT assay.
In data set [10] the test system is MOLM-13 (Homo sapiens). In words: Cytotoxicity against human MOLM13 cells assessed as cell viability after 24 to 96 hrs by MTT assay.
Data set [11] has as its system MOLM-13 (Homo sapiens). In words: Cell cycle arrest in human MOLM13 cells assessed as accumulation at sub-G1 phase after 72 hrs by propidium iodide staining-based flow cytometric analysis.
In data set [12] the test system is MOLM-13 (Homo sapiens). In words: Induction of apoptosis in human MOLM13 cells assessed as necrotic cells at 10 uM after 72 hrs by Annexin V-FITC/propidium iodide staining-based flow cytometric analysis (reference value: 3%).

Activity calls are given as the source filed them. The rule behind the calls is not given here.

Turning to `c1ccc(Oc2ccc(-c3cn(-c4noc5ccccc45)nn3)cc2)cc1`, the Activity is 2% in [1]; 2% in [2]; 16% in data set [3]; “Dose-dependent effect” in data set [4]; “Non-toxic” in data set [6]; “Dose-dependent effect” in data set [7]. Besides, the Activity entry in data set [9] was “Dose-dependent effect”; in [10], “Dose-dependent effect”; in data set [12], 18%. For the same compound, the inhibition result in data set [5] is “Active”. The result in data set [8] and in [11] was Active.
